According to ChEMBL document CHEMBL1177652 (Bioorg Med Chem, 2010):

Tests used:
Acetylcholinesterase = Acetylcholinesterase (Homo sapiens, UniProt P22303); experiment: Inhibition of human whole RBC AChE pretreated for 30 mins by Ellman technique
Cholinesterase = Cholinesterase (Homo sapiens, UniProt P06276); experiment: Inhibition of human plasma BChE pretreated for 30 mins by Ellman technique; type: cell-free
Rattus norvegicus [1] = experiment: Ex vivo inhibition of cholinesterase in Fischer-344 rat plasma at 10 mg/kg, ip after 60 mins by spectrophotometric analysis; type: functional; conditions: Fischer-344, Plasma, 1 h, route intraperitoneal
Method in brief: (§1)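 Anesthetized rats given 10 mg/kg i.p.; predrug blood for resting activity, then samples 5 min to 24 hr, centrifuged, plasma frozen at −80° C. Thawed plasma (10 ul) in 0.1 M sodium phosphate pH 7.4 ± iso-OMPA, then DTNB plus S-butyrylthiocholine; 412 nm read 20 min later, r.t., duplicates. Iso-OMPA-sensitive difference expressed as percent of predrug level.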

Rattus norvegicus [2] = experiment: Ex vivo inhibition of cholinesterase in Fischer-344 rat plasma at 10 mg/kg, ip after 24 hrs by spectrophotometric analysis; type: functional; conditions: Fischer-344, Plasma, route intraperitoneal; method in brief: as §1
Rattus norvegicus [3] = experiment: Toxicity in Fischer-344 rat assessed as lacrimation and salivation at 10 mg/kg, ip; type: organism-based; parameters: dose 10 mg/kg, route intraperitoneal; conditions: in vivo
Rattus norvegicus [4] = experiment: Toxicity in Fischer-344 rat assessed as tremor at 10 mg/kg, ip; type: organism-based; parameters: dose 10 mg/kg, route intraperitoneal; conditions: in vivo

Sequence of Cholinesterase (P06276 whole entry): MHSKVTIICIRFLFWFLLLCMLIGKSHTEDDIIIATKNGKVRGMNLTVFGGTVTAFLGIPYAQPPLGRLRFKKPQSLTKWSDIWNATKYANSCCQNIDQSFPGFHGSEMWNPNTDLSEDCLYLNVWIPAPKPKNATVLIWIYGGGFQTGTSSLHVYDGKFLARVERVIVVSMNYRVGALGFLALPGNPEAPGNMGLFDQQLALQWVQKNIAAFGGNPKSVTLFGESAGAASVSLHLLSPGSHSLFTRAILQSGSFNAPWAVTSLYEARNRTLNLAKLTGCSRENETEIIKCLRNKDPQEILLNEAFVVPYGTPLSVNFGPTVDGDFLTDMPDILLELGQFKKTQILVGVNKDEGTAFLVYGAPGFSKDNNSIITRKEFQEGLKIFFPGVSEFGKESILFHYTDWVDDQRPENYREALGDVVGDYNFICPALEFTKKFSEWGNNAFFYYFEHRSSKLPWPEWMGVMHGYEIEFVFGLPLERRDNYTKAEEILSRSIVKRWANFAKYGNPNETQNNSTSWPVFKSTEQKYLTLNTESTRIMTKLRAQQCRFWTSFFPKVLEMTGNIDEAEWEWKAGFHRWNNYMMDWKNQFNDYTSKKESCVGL
Sequence of Acetylcholinesterase (P22303 whole entry): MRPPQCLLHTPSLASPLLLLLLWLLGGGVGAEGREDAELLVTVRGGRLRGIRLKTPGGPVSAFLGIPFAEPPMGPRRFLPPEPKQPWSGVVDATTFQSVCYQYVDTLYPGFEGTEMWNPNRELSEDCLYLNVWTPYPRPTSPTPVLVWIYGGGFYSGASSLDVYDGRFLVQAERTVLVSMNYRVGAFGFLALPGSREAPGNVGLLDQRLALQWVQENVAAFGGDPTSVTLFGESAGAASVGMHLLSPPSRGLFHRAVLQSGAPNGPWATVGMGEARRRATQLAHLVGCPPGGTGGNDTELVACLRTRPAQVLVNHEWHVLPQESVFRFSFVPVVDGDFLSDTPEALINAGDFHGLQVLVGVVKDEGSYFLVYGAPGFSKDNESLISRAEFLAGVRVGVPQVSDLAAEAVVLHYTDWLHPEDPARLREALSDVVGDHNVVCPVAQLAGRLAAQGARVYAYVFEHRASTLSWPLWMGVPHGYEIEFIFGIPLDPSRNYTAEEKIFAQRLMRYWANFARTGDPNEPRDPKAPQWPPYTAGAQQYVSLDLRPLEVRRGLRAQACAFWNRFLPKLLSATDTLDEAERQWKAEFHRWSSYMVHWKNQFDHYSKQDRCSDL

SMILES	IC50 (Acetylcholinesterase)	IC50 (Cholinesterase)	further results
CN(C)c1cccc(OC(=O)Nc2ccccc2)c1	2500 nM	18000 nM	–
C[N+](C)(C)c1cccc(OC(=O)Nc2ccccc2)c1	1870 nM	18000 nM	–
Cc1ccccc1NC(=O)Oc1ccc2c(c1)[C@]1(C)CC[N+](C)(C)C1N2C (some centres not stated)	14.6 nM	–	–
CC(C)c1ccc(NC(=O)Oc2ccc3c(c2)[C@]2(C)CC[N+](C)(CCc4ccccc4)C2N3C)cc1 (some centres not stated)	300 nM	–	–
O=C(Nc1ccccc1)Oc1cccnc1	> 30000 nM	> 30000 nM	–
C[n+]1cccc(OC(=O)Nc2ccccc2)c1	> 30000 nM	–	–
CNC(=O)Oc1ccc2c(c1)[C@]1(C)CC[N+](C)(C)C1N2C (some centres not stated)	26.1 nM	–	–
CN1c2ccc(OC(=O)Nc3ccccc3)cc2[C@]2(C)CC[N+](C)(C)C12 (some centres not stated)	25.4 nM	–	–
CC(C)c1ccc(NC(=O)Oc2ccc3c(c2)[C@]2(C)CC[N+](C)(C)C2N3C)cc1.[Br-] (some centres not stated)	145 nM	–	inhibition in vivo at 10 mg/kg (Rattus norvegicus [1]): 66%; inhibition in vivo at 10 mg/kg (Rattus norvegicus [2]): 33%; Activity (Rattus norvegicus [3]): Non-toxic; Activity (Rattus norvegicus [4]): Non-toxic
CN(C)C(=O)Oc1cccc([N+](C)(C)C)c1 [NEOSTIGMINE METHYLSULFATE]	–	60 nM	–
